In ChEMBL document CHEMBL4699669, “Discovery of a Potent Adenine-Benzyltriazolo-Pleuromutilin Conjugate with Pronounced Antibacterial Activity against MRSA” (J Med Chem, 2020):
≈ marks a conversion by molar mass, not a printed value.

Legend:
Staphylococcus aureus [1] = assay: Antibacterial activity against methicilin-resistant Staphylococcus aureus USA300 FPR3757 incubated for 20 to 24 hrs by microbroth dilution assay; format: functional; conditions: time hrs 20-24
Summary of the method: (§1)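 Broth microdilution per EUCAST in Mueller-Hinton broth. Inoculum 5.0·10^5 CFU/mL, prepared from overnight single-colony cultures at OD600 0.1 then diluted 100x. Final compound concentrations 0.015–16 µg/mL. Incubation at 37 °C for 20–24 h, protected from light. MIC is the lowest concentration with no visible growth. Each replicate uses three cultures; n = 2–3.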

Staphylococcus aureus [2] = assay: Antibacterial activity against methicilin-resistant Staphylococcus aureus 4828 incubated for 20 to 24 hrs by microbroth dilution assay; format: functional; conditions: time hrs 20-24; summary of the method: as §1
Caco-2 [3] = assay: Cytotoxicity against differentiated human Caco2 cells assessed as increase in ATP level at 108 ug/ml incubated for 3 hrs by Cell-titer Glo assay; format: cell-based; conditions: caco-2, 3 h, dose 108 µg/ml
Summary of the method: (§2)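 Cells rinsed of growth medium, then exposed 3 h at 37 °C, 220 rpm, light-protected, to compound in HBSS with 10 mM HEPES, pH 7.4 (final DMSO <1% at top concentrations). Plates equilibrated 10 min at rt, CellTiter-Glo 2.0 added, mixed 2 min, signal stabilized 10 min. Luminescence (ATP) normalized to HBSS-only control cells. Mean ± SD of 3 wells, one passage.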

[4] = tested on: Staphylococcus epidermidis; assay: Antibacterial activity against methicilin-resistant Staphylococcus epidermis 933010 incubated for 20 to 24 hrs by microbroth dilution assay; format: functional; conditions: time hrs 20-24; summary of the method: as §1
Staphylococcus aureus [5] = assay: Antibacterial activity against methicilin-resistant Staphylococcus aureus 55508 incubated for 20 to 24 hrs by microbroth dilution assay; format: functional; conditions: time hrs 20-24; summary of the method: as §1
Caco-2 [6] = assay: Cytotoxicity against human Caco2 cells assessed as cell viability at 108 ug/ml incubated for 3 hrs by MTT assay; format: cell-based; conditions: caco-2, 3 h, dose 108 µg/ml
Summary of the method: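 Undifferentiated Caco-2 cells, medium aspirated, treated 3 h at 37 °C, 220 rpm with compound in HEPES-buffered HBSS (HBSS alone as negative control, SDS as positive control). MTT then added (final 0.5 mg mL⁻¹) for 2 h more. Formazan dissolved overnight at 4 °C in 10 mM HCl/50% isobutanol/10% SDS. Mean ± SD of 3 wells, one passage.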

PC-3 = assay: Cytotoxicity against human PC3 cells assessed as cell viability at 108 ug/ml incubated for 3 hrs by Cell-titer Glo assay; format: cell-based; conditions: pc-3, 3 h, dose 108 µg/ml; summary of the method: as §2
[7] = Cytotoxicity against MDCK1 assessed as cell viability at 108 ug/ml incubated for 3 hrs by Cell-titer Glo assay; parameters: species or system Canis lupus familiaris; conditions: dog, mdck1, 3 h, dose 108 µg/ml; summary of the method: as §2
Staphylococcus aureus [8] = assay: Antibacterial activity against methicilin-resistant Staphylococcus aureus USA300 FPR3757 incubated for 20 hrs by microbroth dilution assay; format: functional
Summary of the method: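 MBC determined from a completed MIC replicate (MRSA USA300 FPR3757, Mueller-Hinton, 5.0·10^5 CFU/mL). […] MBC is the lowest concentration giving a 99.9% reduction of the starting inoculum; n = 3.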

Staphylococcus aureus [9] = assay: Antibacterial activity against methicilin-resistant Staphylococcus aureus 52518 incubated for 20 to 24 hrs by microbroth dilution assay; format: functional; conditions: time hrs 20-24; summary of the method: as §1
Caco-2 [10] = assay: Cytotoxicity against undifferentiated human Caco2 cells assessed as ATP level at 108 ug/ml incubated for 3 hrs by Cell-titer Glo assay; format: cell-based; conditions: caco-2, 3 h, dose 108 µg/ml; summary of the method: as §2
HEK293 = assay: Cytotoxicity against HEK293 cells expressing OAT3 assessed as cell viability at 108 ug/ml incubated for 3 hrs by Cell-titer Glo assay; format: ADME, cell-based; conditions: human, hek293, 3 h, dose 108 µg/ml; summary of the method: as §2

Row | SMILES | MIC (Staphylococcus aureus [1]) [µg/mL] | other results
1 | C=C[C@]1(C)C[C@@H](OC(=O)Cn2cc(-c3cccc(-n4cnc5c(N)ncnc54)c3)nn2)[C@]2(C)[C@H](C)CC[C@]3(CCC(=O)[C@H]32)[C@@H](C)[C@@H]1O | 0.06 (≈ 0.0939 µM) | 
2 | C=C[C@]1(C)C[C@@H](OC(=O)Cn2cc(-c3ccc(-n4cnc5c(N)ncnc54)cc3)nn2)[C@]2(C)[C@H](C)CC[C@]3(CCC(=O)[C@H]32)[C@@H](C)[C@@H]1O | 0.5 (≈ 0.783 µM) | 
3 | C=C[C@]1(C)C[C@@H](OC(=O)Cn2cc(-c3cccc(CN)c3)nn2)[C@]2(C)[C@H](C)CC[C@]3(CCC(=O)[C@H]32)[C@@H](C)[C@@H]1O | 2 (≈ 3.74 µM) | 
4 | C=C[C@]1(C)C[C@@H](OC(=O)Cn2cc(-c3cccc(Cn4cnc5c(N(CC)CC)ncnc54)c3)nn2)[C@]2(C)[C@H](C)CC[C@]3(CCC(=O)[C@H]32)[C@@H](C)[C@@H]1O | 1 (≈ 1.41 µM) | 
5 | C=C[C@]1(C)C[C@@H](OC(=O)Cn2cc(-c3ccccc3C#N)nn2)[C@]2(C)[C@H](C)CC[C@]3(CCC(=O)[C@H]32)[C@@H](C)[C@@H]1O | 0.5 (≈ 0.942 µM) | 
6 | C=C[C@]1(C)C[C@@H](OC(=O)Cn2cc(-c3ccc(Cn4cnc5c(NCCN)ncnc54)cc3)nn2)[C@]2(C)[C@H](C)CC[C@]3(CCC(=O)[C@H]32)[C@@H](C)[C@@H]1O | 0.5 (≈ 0.719 µM) | 
7 | C=C[C@]1(C)C[C@@H](OC(=O)Cn2cc(-c3cccc(C#N)c3)nn2)[C@]2(C)[C@H](C)CC[C@]3(CCC(=O)[C@H]32)[C@@H](C)[C@@H]1O | 1 (≈ 1.88 µM) | 
8 | C=C[C@]1(C)C[C@@H](OC(=O)Cn2cc(-c3ccccc3)nn2)[C@]2(C)[C@H](C)CC[C@]3(CCC(=O)[C@H]32)[C@@H](C)[C@@H]1O | 2 (≈ 3.96 µM) | 
9 | C=C[C@]1(C)C[C@@H](OC(=O)Cn2cc(-c3ccccc3CN)nn2)[C@]2(C)[C@H](C)CC[C@]3(CCC(=O)[C@H]32)[C@@H](C)[C@@H]1O | 4 (≈ 7.48 µM) | 
10 | C=C[C@]1(C)C[C@@H](OC(=O)Cn2cc(-c3ccccc3Cn3cnc4c(N(CC)CC)ncnc43)nn2)[C@]2(C)[C@H](C)CC[C@]3(CCC(=O)[C@H]32)[C@@H](C)[C@@H]1O | 1 (≈ 1.41 µM) | 
11 | C=C[C@]1(C)C[C@@H](OC(=O)Cn2cc(-c3ccc(Cn4cnc5c(N)ncnc54)cc3)nn2)[C@]2(C)[C@H](C)CC[C@]3(CCC(=O)[C@H]32)[C@@H](C)[C@@H]1O | 0.03 (≈ 0.046 µM) | MIC (Staphylococcus aureus [2]): 0.06 µg/mL (≈ 0.0919 µM); Activity (Caco-2 [3]): Toxic; MIC [4]: 0.25 µg/mL (≈ 0.383 µM); MIC (Staphylococcus aureus [5]): 0.06 µg/mL (≈ 0.0919 µM); Activity (Caco-2 [6]): Non-Toxic; Activity (PC-3): Non-Toxic; Activity [7]: Non-Toxic; MBC (Staphylococcus aureus [8]): 0.12 µg/mL (≈ 0.184 µM); MIC (Staphylococcus aureus [9]): 0.03 µg/mL (≈ 0.046 µM); Activity (Caco-2 [10]): Non-Toxic; Activity (HEK293): Non-Toxic
12 | C=C[C@]1(C)C[C@@H](OC(=O)Cn2cc(-c3cccc(Cn4cc(C)c(=O)[nH]c4=O)c3)nn2)[C@]2(C)[C@H](C)CC[C@]3(CCC(=O)[C@H]32)[C@@H](C)[C@@H]1O | 1 (≈ 1.55 µM) | 
13 | C=C[C@]1(C)C[C@@H](OC(=O)Cn2cc(-c3ccc(Cn4cnc5c(N(CC)CC)ncnc54)cc3)nn2)[C@]2(C)[C@H](C)CC[C@]3(CCC(=O)[C@H]32)[C@@H](C)[C@@H]1O | 0.25 (≈ 0.353 µM) | 
14 | C=C[C@]1(C)C[C@@H](OC(=O)Cn2cc(-c3ccc(Cn4cc(C)c(=O)[nH]c4=O)cc3)nn2)[C@]2(C)[C@H](C)CC[C@]3(CCC(=O)[C@H]32)[C@@H](C)[C@@H]1O | 0.13 (≈ 0.202 µM) | 
15 | C=C[C@]1(C)C[C@@H](OC(=O)Cn2cc(-c3ccc(CN(CC)CC)cc3)nn2)[C@]2(C)[C@H](C)CC[C@]3(CCC(=O)[C@H]32)[C@@H](C)[C@@H]1O | 4 (≈ 6.77 µM) | 
16 | C=C[C@]1(C)C[C@@H](OC(=O)Cn2cc(-c3ccc(Cc4ccc(OC)cc4)cc3)nn2)[C@]2(C)[C@H](C)CC[C@]3(CCC(=O)[C@H]32)[C@@H](C)[C@@H]1O | 8 (≈ 12.8 µM) | 
17 | C=C[C@]1(C)C[C@@H](OC(=O)Cn2cc(-c3cccc(CO)c3)nn2)[C@]2(C)[C@H](C)CC[C@]3(CCC(=O)[C@H]32)[C@@H](C)[C@@H]1O | 0.5 (≈ 0.933 µM) | 
18 | C=C[C@]1(C)C[C@@H](OC(=O)Cn2cc(-c3cccc(Cn4cnc5c(N)ncnc54)c3)nn2)[C@]2(C)[C@H](C)CC[C@]3(CCC(=O)[C@H]32)[C@@H](C)[C@@H]1O | 0.25 (≈ 0.383 µM) | 

Row | SMILES | MIC (Staphylococcus aureus [1]) [µg/mL] | other results
19 | C=C[C@]1(C)C[C@@H](OC(=O)Cn2cc(-c3ccccc3Cn3cc(C)c(=O)[nH]c3=O)nn2)[C@]2(C)[C@H](C)CC[C@]3(CCC(=O)[C@H]32)[C@@H](C)[C@@H]1O | 1 (≈ 1.55 µM) | 
20 | C=C[C@]1(C)C[C@@H](OC(=O)Cn2cc(-c3cccc(Cc4cccc(CO)c4)c3)nn2)[C@]2(C)[C@H](C)CC[C@]3(CCC(=O)[C@H]32)[C@@H](C)[C@@H]1O | 1 (≈ 1.6 µM) | 
21 | C=C[C@]1(C)C[C@@H](OC(=O)Cn2cc(-c3ccc(CN4CCN(C)CC4)cc3)nn2)[C@]2(C)[C@H](C)CC[C@]3(CCC(=O)[C@H]32)[C@@H](C)[C@@H]1O | 4 (≈ 6.47 µM) | 
22 | C=C[C@]1(C)C[C@@H](OC(=O)Cn2cc(-c3ccccc3Cn3cnc4c(N(CC)CC)nc(N)nc43)nn2)[C@]2(C)[C@H](C)CC[C@]3(CCC(=O)[C@H]32)[C@@H](C)[C@@H]1O | 0.5 (≈ 0.691 µM) | 
23 | C=C[C@]1(C)C[C@@H](OC(=O)Cn2cc(-c3cccc(CN(CC)CC)c3)nn2)[C@]2(C)[C@H](C)CC[C@]3(CCC(=O)[C@H]32)[C@@H](C)[C@@H]1O | 2 (≈ 3.39 µM) | 
24 | C=C[C@]1(C)C[C@@H](OC(=O)Cn2cc(-c3cccc(N)c3)nn2)[C@]2(C)[C@H](C)CC[C@]3(CCC(=O)[C@H]32)[C@@H](C)[C@@H]1O | 1 (≈ 1.92 µM) | 
25 | C=C[C@]1(C)C[C@@H](OC(=O)Cn2cc(-c3ccccc3Cn3cnc4c(N)ncnc43)nn2)[C@]2(C)[C@H](C)CC[C@]3(CCC(=O)[C@H]32)[C@@H](C)[C@@H]1O | 0.5 (≈ 0.766 µM) | 
26 | C=C[C@]1(C)C[C@@H](OC(=O)Cn2cc(-c3ccccc3Cc3ccc(OC)cc3)nn2)[C@]2(C)[C@H](C)CC[C@]3(CCC(=O)[C@H]32)[C@@H](C)[C@@H]1O | 2 (≈ 3.2 µM) | 
27 | C=C[C@]1(C)C[C@@H](OC(=O)Cn2cc(-c3ccc(CN4C(=O)c5ccccc5C4=O)cc3)nn2)[C@]2(C)[C@H](C)CC[C@]3(CCC(=O)[C@H]32)[C@@H](C)[C@@H]1O | 0.25 (≈ 0.376 µM) | 
28 | C=C[C@]1(C)C[C@@H](OC(=O)Cn2cc(-c3cccc(Cc4cccc(CN(CC)CC)c4)c3)nn2)[C@]2(C)[C@H](C)CC[C@]3(CCC(=O)[C@H]32)[C@@H](C)[C@@H]1O | 2 (≈ 2.94 µM) | 
29 | C=C[C@]1(C)C[C@@H](OC(=O)Cn2cc(-c3cccc(Cn4cnc5c(N6CCN(C)CC6)ncnc54)c3)nn2)[C@]2(C)[C@H](C)CC[C@]3(CCC(=O)[C@H]32)[C@@H](C)[C@@H]1O | 0.5 (≈ 0.679 µM) | 
30 | C=C[C@]1(C)C[C@@H](OC(=O)Cn2cc(-c3ccc(CO)cc3)nn2)[C@]2(C)[C@H](C)CC[C@]3(CCC(=O)[C@H]32)[C@@H](C)[C@@H]1O | 0.25 (≈ 0.467 µM) | 
31 | C=C[C@]1(C)C[C@@H](OC(=O)Cn2cc(-c3cccc(Cc4ccc(N(CC)CC)cc4)c3)nn2)[C@]2(C)[C@H](C)CC[C@]3(CCC(=O)[C@H]32)[C@@H](C)[C@@H]1O | 8 (≈ 12 µM) | 
32 | C=C[C@]1(C)C[C@@H](OC(=O)Cn2cc(-c3cccc(CN4CCN(C)CC4)c3)nn2)[C@]2(C)[C@H](C)CC[C@]3(CCC(=O)[C@H]32)[C@@H](C)[C@@H]1O | 2 (≈ 3.24 µM) | 
33 | C=C[C@]1(C)C[C@@H](OC(=O)Cn2cc(-c3cccc(Cc4ccc(OC)cc4)c3)nn2)[C@]2(C)[C@H](C)CC[C@]3(CCC(=O)[C@H]32)[C@@H](C)[C@@H]1O | 16 (≈ 25.6 µM) | 
34 | C=C[C@]1(C)C[C@@H](OC(=O)Cn2cc(-c3ccc(Cn4cnc5c(NC(=N)N)ncnc54)cc3)nn2)[C@]2(C)[C@H](C)CC[C@]3(CCC(=O)[C@H]32)[C@@H](C)[C@@H]1O | 0.5 (≈ 0.72 µM) | 
35 | C=C[C@]1(C)C[C@@H](OC(=O)Cn2cc(-c3ccc(CN)cc3)nn2)[C@]2(C)[C@H](C)CC[C@]3(CCC(=O)[C@H]32)[C@@H](C)[C@@H]1O | 2 (≈ 3.74 µM) | 
36 | C=C[C@]1(C)C[C@@H](OC(=O)Cn2cc(-c3cccc(Cn4cnc5c(N(CC)CC)nc(N)nc54)c3)nn2)[C@]2(C)[C@H](C)CC[C@]3(CCC(=O)[C@H]32)[C@@H](C)[C@@H]1O | 0.5 (≈ 0.691 µM) | 
